This is an account of results in ChEMBL document CHEMBL1134594 (J Med Chem, 2001).

The target in one test is Glucagon receptor (Rattus norvegicus, UniProt P30082). Description: Glucagon receptor binding measured as 50% inhibitory concentration. The gist of the method:
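Membranes (50 µg protein) were taken from the livers of male Sprague Dawley rats (200-250 g), purified on a sucrose gradient. […] Nonspecific binding was defined with excess unlabeled peptide and subtracted. Run in triplicate, repeated twice.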

Test [1] concerns the target Adenylate cyclase. Description: Adenylate cyclase activity measured as 50% inhibitory concentration. The test is classed as protein assay.
In test [2] the target is T1, Adenylate cyclase (Rattus norvegicus) (UniProt D4A3N4+P26770+Q04400+P26769+Q03343+P40146+Q8CFM9+P21932). Description: Adenylate cyclase activity measured as percentage stimulation at (1 uM). The test is classed as protein assay. Summed up:
(§1)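 Rat liver plasma membranes (35 µg protein) incubated in 0.1 mL of 25 mM Tris (pH 7.5) with 0.4% BSA, 1 mM [α-32P]ATP, 5 mM MgCl2, GTP, 1 mM EDTA, 1 mM cAMP with [3H]cAMP tracer, and a phosphocreatine/creatine phosphokinase ATP-regenerating system. Labeled cAMP was isolated on Dowex cation-exchange and alumina columns.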

For test [3], the target named is T1, Adenylate cyclase (Rattus norvegicus). The test can be described thus: Adenylate cyclase activity measured as percentage stimulation at (20uM). The test is classed as protein assay. Summed up: as §1
The target is the same in test [4]. Description: Adenylate cyclase activity measured as percentage stimulation at 20 uM. The test is classed as protein assay. The gist of the method:
as §1

For test [5] the target is unchanged. The test can be described thus: Adenylate cyclase activity measured as percentage stimulation. It counts as protein assay. On the set-up: concentration or dose not given beside the values.
Test [6] addresses Adenylate cyclase. The test can be described thus: Adenylate cyclase activity measured as PA2. It counts as protein assay.

The term IC50 denotes the concentration that inhibits the measured activity by half. The EC50 is the concentration that produces a half-maximal response. The term pA2 denotes the negative logarithm of the molar antagonist concentration that doubles the agonist concentration needed for the same response.

Where a SMILES comes first, the peptide text is derived from it. Bridges are numbered along the chain shown (N, C = ends).

Glucagon receptor, sequence (P30082 whole entry): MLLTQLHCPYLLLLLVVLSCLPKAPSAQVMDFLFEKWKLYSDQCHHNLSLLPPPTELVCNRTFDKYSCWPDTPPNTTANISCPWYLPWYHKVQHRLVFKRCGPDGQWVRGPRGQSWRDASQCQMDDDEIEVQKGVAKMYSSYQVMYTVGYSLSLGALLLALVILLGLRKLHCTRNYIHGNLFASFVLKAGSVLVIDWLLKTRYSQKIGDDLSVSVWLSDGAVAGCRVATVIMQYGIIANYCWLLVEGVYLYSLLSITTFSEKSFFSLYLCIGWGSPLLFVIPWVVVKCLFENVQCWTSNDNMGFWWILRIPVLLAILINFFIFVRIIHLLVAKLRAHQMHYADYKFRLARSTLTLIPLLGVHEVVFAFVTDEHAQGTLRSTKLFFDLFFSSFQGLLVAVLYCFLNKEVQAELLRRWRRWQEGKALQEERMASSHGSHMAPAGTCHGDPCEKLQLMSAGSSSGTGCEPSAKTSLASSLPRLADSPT

In the case of `CSCC[C@H](NC(=O)[C@H](CC(C)C)NC(=O)[C@H](Cc1c[nH]c2ccccc12)NC(=O)[C@H](CCC(N)=O)NC(=O)[C@@H](NC(=O)[C@H](Cc1ccccc1)NC(=O)[C@H](CC(=O)O)NC(=O)[C@H](CCC(N)=O)NC(=O)[C@H](CS)NC(=O)[C@H](CCCN=C(N)N)NC(=O)[C@H](CCCN=C(N)N)NC(=O)[C@H](CO)NC(=O)[C@H](CC(=O)O)NC(=O)[C@H](CS)NC(=O)[C@H](Cc1ccc(O)cc1)NC(=O)[C@H](CCCCN)NC(=O)[C@H](CO)NC(=O)[C@H](Cc1ccc(O)cc1)NC(=O)[C@H](CC(=O)O)NC(=O)[C@H](CO)NC(=O)[C@@H](NC(=O)[C@H](Cc1ccccc1)NC(=O)[C@@H](NC(=O)CNC(=O)[C@H](CCC(N)=O)NC(=O)[C@H](CO)NC(=O)[C@@H](N)Cc1c[nH]cn1)[C@@H](C)O)[C@@H](C)O)C(C)C)C(=O)N[C@@H](CC(N)=O)C(=O)N[C@H](C(=O)O)[C@@H](C)O` (H-HSQGTFTSDYSKYCDSRRCQDFVQWLMNT-OH), the IC50 at Glucagon receptor was found to be 13.7 nM. This molecule showed an EC50 on Adenylate cyclase [1] of 236 nM. In test [2], the Activity was 100%.
`CSCC[C@H](NC(=O)[C@H](CC(C)C)NC(=O)[C@H](Cc1c[nH]c2ccccc12)NC(=O)[C@H](CCC(N)=O)NC(=O)[C@@H](NC(=O)[C@H](Cc1ccccc1)NC(=O)[C@H](CC(=O)O)NC(=O)[C@H](CCC(N)=O)NC(=O)[C@H](C)NC(=O)[C@H](CCCN=C(N)N)NC(=O)[C@H](CCCN=C(N)N)NC(=O)[C@H](CO)NC(=O)[C@H](CC(=O)O)NC(=O)[C@H](CC(C)C)NC(=O)[C@H](Cc1ccc(O)cc1)NC(=O)[C@@H]1CSSC[C@H](NC(=O)[C@H](Cc2ccccc2)NC(=O)[C@@H](NC(=O)CNC(=O)[C@H](CCC(N)=O)NC(=O)[C@H](CO)NC(=O)[C@@H](N)Cc2c[nH]cn2)[C@@H](C)O)C(=O)N[C@@H](CO)C(=O)N[C@@H](CC(=O)O)C(=O)N[C@@H](Cc2ccc(O)cc2)C(=O)N[C@@H](CO)C(=O)N1)C(C)C)C(=O)N[C@@H](CC(N)=O)C(=O)N[C@H](C(=O)O)[C@@H](C)O` (H-HSQGTFCSDYSCYLDSRRAQDFVQWLMNT-OH; disulfide 7-12) displayed an IC50 at Glucagon receptor of 558 nM. At Adenylate cyclase [1], this molecule registered an EC50 of 5900 nM. The molecule further had an Activity in test [3] of 53%.
`CSCC[C@H](NC(=O)[C@H](CC(C)C)NC(=O)[C@H](Cc1c[nH]c2ccccc12)NC(=O)[C@H](CCC(N)=O)NC(=O)[C@@H](NC(=O)[C@H](Cc1ccccc1)NC(=O)[C@H](CC(=O)O)NC(=O)[C@H](CCC(N)=O)NC(=O)[C@@H]1CSSC[C@H](NC(=O)[C@H](Cc2ccc(O)cc2)NC(=O)[C@H](CCCCN)NC(=O)[C@H](CO)NC(=O)[C@H](Cc2ccc(O)cc2)NC(=O)[C@H](CC(=O)O)NC(=O)[C@H](CO)NC(=O)[C@@H](NC(=O)[C@H](Cc2ccccc2)NC(=O)[C@@H](NC(=O)CNC(=O)[C@H](CCC(N)=O)NC(=O)[C@H](CO)NC(=O)[C@@H](N)Cc2c[nH]cn2)[C@@H](C)O)[C@@H](C)O)C(=O)N[C@@H](CC(=O)O)C(=O)N[C@@H](CO)C(=O)N[C@@H](CCCN=C(N)N)C(=O)N[C@@H](CCCN=C(N)N)C(=O)N1)C(C)C)C(=O)N[C@@H](CC(N)=O)C(=O)N[C@H](C(=O)O)[C@@H](C)O` (H-HSQGTFTSDYSKYCDSRRCQDFVQWLMNT-OH; disulfide 14-19): the IC50 at Glucagon receptor was 562 nM. In test [4], this molecule showed an Activity of 30%. In addition, the EC50 at Adenylate cyclase [1] is listed as 7500 nM.
As for `CSCC[C@H](NC(=O)[C@H](CC(C)C)NC(=O)[C@H](Cc1c[nH]c2ccccc12)NC(=O)[C@H](CCC(N)=O)NC(=O)[C@@H](NC(=O)[C@H](Cc1ccccc1)NC(=O)[C@H](CC(=O)O)NC(=O)[C@H](CCC(N)=O)NC(=O)[C@H](C)NC(=O)[C@H](CCCN=C(N)N)NC(=O)[C@H](CCCN=C(N)N)NC(=O)[C@H](CO)NC(=O)[C@H](CC(=O)O)NC(=O)[C@H](CC(C)C)NC(=O)[C@H](Cc1ccc(O)cc1)NC(=O)[C@H](CCCCN)NC(=O)[C@H](CO)NC(=O)[C@H](Cc1ccc(O)cc1)NC(=O)[C@@H]1CCC(=O)NCCCC[C@H](NC(=O)CNC(=O)[C@H](CCC(N)=O)NC(=O)[C@H](CO)NC(=O)[C@@H](N)Cc2c[nH]cn2)C(=O)N[C@@H](Cc2ccccc2)C(=O)N[C@@H]([C@@H](C)O)C(=O)N[C@@H](CO)C(=O)N1)C(C)C)C(=O)N[C@@H](CC(N)=O)C(=O)N[C@H](C(=O)O)[C@@H](C)O` (H-HSQGKFTSEYSKYLDSRRAQDFVQWLMNT-OH; lactam 5-9), the IC50 on Glucagon receptor is 0.2 nM. The molecule also had an EC50 at Adenylate cyclase [1] of 390 nM. Moreover, the Activity in test [5] turned out to be 12%. The same molecule came in with a pA2 at Adenylate cyclase [6] of 8.26.
Molecule `CSCC[C@H](NC(=O)[C@H](CC(C)C)NC(=O)[C@H](Cc1c[nH]c2ccccc12)NC(=O)[C@H](CCC(N)=O)NC(=O)[C@@H](NC(=O)[C@H](Cc1ccccc1)NC(=O)[C@H](CC(=O)O)NC(=O)[C@H](CCC(N)=O)NC(=O)[C@H](C)NC(=O)[C@H](CCCN=C(N)N)NC(=O)[C@H](CCCN=C(N)N)NC(=O)[C@H](CO)NC(=O)[C@H](CC(=O)O)NC(=O)[C@H](CC(C)C)NC(=O)[C@H](Cc1ccc(O)cc1)NC(=O)[C@H](CS)NC(=O)[C@H](CO)NC(=O)[C@H](Cc1ccc(O)cc1)NC(=O)[C@H](CC(=O)O)NC(=O)[C@H](CO)NC(=O)[C@H](CS)NC(=O)[C@H](Cc1ccccc1)NC(=O)[C@@H](NC(=O)CNC(=O)[C@H](CCC(N)=O)NC(=O)[C@H](CO)NC(=O)[C@@H](N)Cc1c[nH]cn1)[C@@H](C)O)C(C)C)C(=O)N[C@@H](CC(N)=O)C(=O)N[C@H](C(=O)O)[C@@H](C)O` (H-HSQGTFCSDYSCYLDSRRAQDFVQWLMNT-OH) showed an EC50 on Adenylate cyclase [1] of 59 nM. Moreover, in test [3], the Activity worked out at 100%.
Take `CSCC[C@H](NC(=O)[C@H](CC(C)C)NC(=O)[C@H](Cc1c[nH]c2ccccc12)NC(=O)[C@H](CCC(N)=O)NC(=O)[C@@H](NC(=O)[C@H](Cc1ccccc1)NC(=O)[C@H](CC(=O)O)NC(=O)[C@H](CCC(N)=O)NC(=O)[C@H](C)NC(=O)[C@H](CCCN=C(N)N)NC(=O)[C@H](CCCN=C(N)N)NC(=O)[C@H](CO)NC(=O)[C@H](CC(=O)O)NC(=O)[C@H](CC(C)C)NC(=O)[C@H](Cc1ccc(O)cc1)NC(=O)[C@H](CCCCN)NC(=O)[C@H](CO)NC(=O)[C@H](Cc1ccc(O)cc1)NC(=O)[C@H](CC(=O)O)NC(=O)[C@H](CO)NC(=O)[C@@H]1CCC(=O)NCCCC[C@H](NC(=O)[C@H](CO)NC(=O)[C@@H](N)Cc2c[nH]cn2)C(=O)NCC(=O)N[C@@H]([C@@H](C)O)C(=O)N[C@@H](Cc2ccccc2)C(=O)N1)C(C)C)C(=O)N[C@@H](CC(N)=O)C(=O)N[C@H](C(=O)O)[C@@H](C)O` (H-HSKGTFESDYSKYLDSRRAQDFVQWLMNT-OH; lactam 3-7): the IC50 on Glucagon receptor came out at 6 nM. Moreover, on Adenylate cyclase [6], the pA2 is listed as 8.28.
The molecule `CSCC[C@H](NC(=O)[C@H](CC(C)C)NC(=O)[C@H](Cc1c[nH]c2ccccc12)NC(=O)[C@H](CCC(N)=O)NC(=O)[C@@H](NC(=O)[C@H](Cc1ccccc1)NC(=O)[C@H](CC(=O)O)NC(=O)[C@H](CCC(N)=O)NC(=O)[C@H](C)NC(=O)[C@H](CCCN=C(N)N)NC(=O)[C@H](CCCN=C(N)N)NC(=O)[C@H](CO)NC(=O)[C@H](CC(=O)O)NC(=O)[C@H](CC(C)C)NC(=O)[C@H](Cc1ccc(O)cc1)NC(=O)[C@H](CCCCN)NC(=O)[C@H](CO)NC(=O)[C@H](Cc1ccc(O)cc1)NC(=O)[C@H](CC(=O)O)NC(=O)[C@H](CO)NC(=O)[C@@H]1CSSC[C@H](NC(=O)[C@@H](N)Cc2c[nH]cn2)C(=O)N[C@@H](CCC(N)=O)C(=O)NCC(=O)N[C@@H]([C@@H](C)O)C(=O)N[C@@H](Cc2ccccc2)C(=O)N1)C(C)C)C(=O)N[C@@H](CC(N)=O)C(=O)N[C@H](C(=O)O)[C@@H](C)O` (H-HCQGTFCSDYSKYLDSRRAQDFVQWLMNT-OH; disulfide 2-7) yielded an IC50 at Glucagon receptor of 101 nM. Moreover, the EC50 on Adenylate cyclase [1] turned out to be 9200 nM. Moreover, in test [5], the Activity is 23%.
